Screens from PubChem BioAssay.
M4 ag = CHRM4 agonism in calcium assay; hit rate 0.14% among 360,000; AID 624127; P08173; CHO-K1 hM4/Gqi5, Fluo-8 calcium fluorescence; vehicle 0%, full acetylcholine response 100%; activation, % at 3 µM;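 active = activation above the run mean over all test wells plus 3 SD, cut at about 32% in these data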;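 note: peak over basal fluorescence ratio per well then scaled between controls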
CHRM5 agonist = agonists of human muscarinic M5 receptor (CHRM5). P08912. hit rate 0.19% among 360,000. CHO-K1 hM5 cells, Fluo-8 calcium fluorescence; 0% DMSO wells, 100% maximal acetylcholine response. activation, % at 3 µM;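 active = activation above the run's mean over test compounds plus 3 SD, cut at about 23% in these data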;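 note: signal is peak over basal fluorescence ratio across the kinetic read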
Target sequence (P08912 whole entry, looked up): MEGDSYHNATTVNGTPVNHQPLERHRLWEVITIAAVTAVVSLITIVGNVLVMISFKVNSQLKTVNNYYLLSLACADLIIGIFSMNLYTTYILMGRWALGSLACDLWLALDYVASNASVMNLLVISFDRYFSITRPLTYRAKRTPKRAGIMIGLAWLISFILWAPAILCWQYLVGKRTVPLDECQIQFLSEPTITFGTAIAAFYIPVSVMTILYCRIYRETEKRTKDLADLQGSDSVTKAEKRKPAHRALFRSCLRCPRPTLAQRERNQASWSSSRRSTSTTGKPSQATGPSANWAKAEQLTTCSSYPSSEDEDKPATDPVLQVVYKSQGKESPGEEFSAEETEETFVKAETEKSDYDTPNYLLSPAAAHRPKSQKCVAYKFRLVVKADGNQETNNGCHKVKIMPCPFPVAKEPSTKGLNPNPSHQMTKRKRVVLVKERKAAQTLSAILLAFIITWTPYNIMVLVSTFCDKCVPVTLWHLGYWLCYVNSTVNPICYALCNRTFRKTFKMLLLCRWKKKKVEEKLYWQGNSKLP
CHRM4 antagonist = antagonists of human muscarinic M4 receptor (CHRM4); P08173; CHO-hM4 cells, ACh EC80, Fluo-8 calcium fluorescence; inhibition, % at 3 µM; hit rate 0.73% among 360,000;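 active = inhibition above its plate's cutoff, the mean inhibition of sample wells plus 3 SD, cut at about 27% in these data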
M5 PAM = CHRM5 positive allosteric modulation. P08912. CHO-K1 hM5, Fluo-8 calcium, ACh EC20 PAM; 0% = ACh EC20, 100% = ACh EC100. activation, % at 3 µM. hit rate 0.3% among 360,000. AID 624038;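 active = activation above the run cutoff, the mean activation of all test compounds plus 3 SD, cut at about 18% in these data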
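Probe or stimulus: acetylcholine, EC20 level; Assay system: human M5 receptor in CHO-K1 cells; Schedule: compound preincubation 140 s before EC20 acetylcholine addition; Technique: intracellular calcium via Fluo-8 fluorescence; Dosing: single-point, 3 µM nominal; Read-out basis: percent activation from peak-over-basal fluorescence ratio, scaled EC20-to-EC100 acetylcholine; Repeats: one well per compound, no replicates.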
CHRM4 PAM = positive allosteric modulators of human muscarinic M4 receptor; AID 624126; hit rate 0.4% among 360,000; CHO-K1 hM4/Gqi5, Fluo-8 calcium fluorescence, ACh EC20; 0% = ACh EC20, 100% = maximal ACh; activation, % at 3 µM;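 active = activation above its plate's cutoff, the mean activation of sample wells plus 3 SD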
M5 antag = CHRM5 antagonism in calcium assay | CHO-hM5 cells, Fluo-8 calcium fluorescence, ACh EC80 | inhibition, % at 3 µM | hit rate 0.59% among 360,000 | AID 624040;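 active = inhibition above a per-plate cutoff, the mean of that plate's test compounds plus 3 SD, cut at about 27% in these data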
Of the large screens only hits and unclear results are named; the others gave an inactive call. Shown are actives, neighbours in structure and some others; about 1.8% of the full set was active somewhere.

CSCCC(c1nnnn1Cc1ccccc1)N1CCC2(CC1)C(=O)NCN2c1ccccc1 (stereo unspecified)	CHRM5 agonist 44
CN(Cc1cccc(-c2ccncc2)c1)C(=O)Oc1ccccc1Cl	none
S=P1(Oc2ccccc2)Nc2ccccc2N1	none
CCOC(=O)C1(CCOc2ccccc2)CCN(C(C)CSC)CC1 (stereo unspecified)	none
Cc1ccc(Cn2nc(C(=O)Nc3ccc(Br)cc3)cc2C)cc1	none
C[C@]12CCC3C(CC[C@H]4C[C@@H](O)CC[C@]34C)[C@H]1C=CC2=O (stereo partly specified)	CHRM4 PAM 15
C(#CCN1CCCCC1)CN1CCCCC1	none
CCOC(=O)C1(CCc2ccccc2)CCN(Cc2cccc3cnccc23)CC1	M5 antag 81
CCn1c(=O)cc(SCC(=O)N2CCC3(CC2)OCCO3)c2ccccc21	none
c1ccc2c(c1)Sc1ccccc1N2CC1CN2CCC1CC2 (stereo unspecified)	CHRM4 antagonist 98, M5 antag 98
N[C@H](CO)Cc1ccccc1	none
COc1ccc2c3c1O[C@H]1C(=O)CC[C@H]4[C@@H](C2)N(C)CC[C@]314	none
CC(C)(C)c1cc(OC(=O)Cc2ccccc2)ccc1O	M5 PAM 19
O=C(CF)NC(NC(=S)Nc1ccccc1O)C(Cl)(Cl)Cl (stereo unspecified)	CHRM4 PAM 20
CSCCC(c1nnnn1Cc1ccccc1)N1CCC(n2c(=O)[nH]c3ccccc32)CC1 (stereo unspecified)	CHRM5 agonist 30
CCCc1nc2ccccc2c(=O)n1-c1ccc(O)cc1	none
OC(CN1CCCCC1)c1c[nH]c2ccccc12 (stereo unspecified)	CHRM4 antagonist 86
Cc1nc(C)c(C(=O)NN=Cc2ccc(N(CCCl)CCCl)cc2)s1	none
O=c1[nH]c2ccccc2n1C1CCN(C(c2cccs2)c2nnnn2Cc2ccccc2)CC1 (stereo unspecified)	none
O=C(Nc1cccc(C(F)(F)F)c1)OC1CN2CCC1CC2 (stereo unspecified)	CHRM4 antagonist 43, M5 antag 70
COc1cc(OC)c(OC)cc1CN1CCN(C(=O)Cc2ccccc2)CC1	none
CC(C)NC(=O)Cn1cc(C(=O)c2ccccc2F)c2ccccc21	CHRM4 PAM 27
COc1ccc(C(c2nnnn2-c2ccc3c(c2)OCCO3)N2CCC3(CC2)C(=O)NCN3c2ccccc2)cc1 (stereo unspecified)	none
O=C(Nc1ccc(Cl)cc1)O/N=C(\c1ccccc1)c1ccccn1	M5 antag 33
CON(C)C(=O)Nc1ccc(Cl)cc1	none
C[C@]12CC[C@H](O)C[C@@H]1CC[C@@H]1[C@@H]2CC[C@]2(C)C(=O)CC[C@@H]12	CHRM5 agonist 48
CCOC(=O)C1(CCOc2ccccc2)CCN(Cc2cccc(O)c2)CC1	M5 antag 33
CCOc1cc(C2C(C#N)=C(N)Oc3c2c(=O)oc2ccccc32)ccc1OC(=O)c1cccs1 (stereo unspecified)	none
CN1CCC(C)(O)C2CCCCC21 (stereo unspecified)	none
CN(Cc1cccc(-c2ccncc2)c1)C(=O)Oc1ccccc1Cc1ccccc1	CHRM4 antagonist 37, M5 antag 43
C[C@]12CCC3[C@@H](CC[C@@H]4C[C@H](O)CC[C@]34C)[C@@H]1CCC2=O (stereo partly specified)	none
O=C(Nc1ccc(C(F)(F)F)cc1)OC1CN2CCC1CC2 (stereo unspecified)	none
COC(=O)C1=C(c2ccc(F)cc2OCc2ccccc2)C[C@@H]2CC[C@H]1N2C(=O)NCc1ccccc1Br	none
O=c1c2ccccc2nc(-c2ccccc2)n1-c1ccncc1	none
CC1CCCCN1CC(O)c1c[nH]c2ccccc12 (stereo unspecified)	none
CCOC(=O)C1(CCOc2ccccc2)CCN(C2Cc3ccccc3C2)CC1	M5 antag 32
O=c1[nH]c2ccccc2n1C1CCN(C(CCc2ccccc2)c2nnnn2Cc2ccccc2)CC1 (stereo unspecified)	none
CCN1CCN(c2nc3c(c(=O)[nH]2)CCCC3)CC1	CHRM4 PAM 26
C[N+]1(C)C2CC(OC(=O)[C@H](CO)c3ccccc3)CC1C1OC12 (stereo partly specified)	M5 antag 99 (no result: M4 ag, CHRM4 antagonist, CHRM4 PAM)
COC(=O)C1=C(c2ccc(F)cc2OCc2ccccc2)C[C@@H]2CC[C@H]1N2C(=O)N1CCOCC1	none
O=C(Cc1ccccc1)Oc1cccc(N2C(=O)CCC2=O)c1	none
C[N+]1(C)C2CC[C@H]1CC(OC(=O)C(CO)c1ccccc1)C2 (stereo partly specified)	CHRM4 antagonist 99, M5 antag 99
C#CC[N+]1(C)[C@@H]2CC[C@H]1CC(OC(=O)C(CO)c1ccccc1)C2 (stereo partly specified)	CHRM4 antagonist 99, M5 antag 98
CCN1CCN(c2cn[nH]c(=O)c2Cl)CC1	none
O=c1[nH]c2ccccc2n1C1CCN(C(c2nnnn2Cc2ccccc2)C2CC2)CC1 (stereo unspecified)	CHRM4 antagonist 29
C[N+]1(C)[C@@H]2CC[C@H]1CC(OC(=O)[C@@H](CO)c1ccccc1)C2 (stereo partly specified)	CHRM4 antagonist 99, M5 antag 99
C[N+]1(C)C2CCC1CC(OC(=O)c1c[nH]c3ccccc13)C2 (stereo unspecified)	none
COC(=O)C1=C(C)NC(=S)NC1c1ccc(N(CCCl)CCCl)cc1Cl (stereo unspecified)	M5 PAM 18
c1ccc(C(c2ccccc2)c2ccncc2)cc1	CHRM4 antagonist 42, M5 antag 37
CC1(C)C[C@H]2C=C(C=O)[C@]3(C=O)C[C@]3(C)[C@H]2C1	CHRM4 antagonist 35
CCC(=NCc1cc(OC)cc(OC)c1)c1c(O)[nH]c(=O)[nH]c1=O	none
CC(C)N1OC2CC1c1nc3ccccc3n1C2 (stereo unspecified)	none
Cc1sc2c(c1C)C(c1ccc(C(C)(C)C)cc1)=NCC(=O)N2CC(=O)Nc1nccs1	none
COC(=O)C1=C(c2ccc(OC)c(OC)c2)C[C@@H]2CC[C@H]1N2C(=O)NCc1cc(C)oc1C(F)(F)F	none
O=C1CCCN1CC#CCN1CCCC1	M4 ag 84, CHRM5 agonist 103, CHRM4 antagonist 81, M5 antag 95
C[N+]1(C)CCC(OC(=O)C(c2ccccc2)c2ccccc2)CC1	CHRM4 antagonist 98, M5 antag 99
